These results are taken from ChEMBL document CHEMBL3612038, “N-Alkyl/aryl-4-(3-substituted-3-phenylpropyl)piperazine-1-carbothioamide as dual-action vaginal microbicides with reverse transcriptase inhibition” (Eur J Med Chem, 2015).

For data set [1], the system named is Trichophyton mentagrophytes. In words: Antifungal activity against Trichophyton mentagrophytes incubated for 48 hrs by broth micro-dilution method. It counts as functional. In a few lines: (§1)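 Broth microdilution per NCCLS guidelines in RPMI 1640 buffered with MOPS; starting inoculum 1–5 × 10^3 CFU/mL; plates incubated at 35 °C, MIC read after 48 h.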
A further data set relates to HeLa. In words: Cytotoxicity against human HeLa cells assessed as reduction in cell viability at 200 ug/ml incubated for 24 hrs by MTT assay. It counts as cell-based. In a few lines: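 HeLa cells seeded at 5 × 10^4 per well, exposed 24 h to compound dilutions in culture medium or vehicle control; MTT (5 mg/mL in pH 7.4 buffer) added, formazan dissolved in DMSO, absorbance read at 540 nm.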
For orientation: Tetrazolium dyes change colour on reduction, which living cells bring about.

A short description of data set [2]: Spermicidal activity in liquefied human semen assessed as reduction in motile spermatozoa incubated at 37 degC for 30 mins. The class given is functional, Sperm. To be noted: for minimal effective concentration: Homo sapiens, Sperm, Semen, 0.5 h, read-out: MEC. In a few lines: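 Compounds dissolved in minimal DMSO, diluted with 0.85% saline to 1.0% test solution; liquefied human semen mixed 1:5 with test solution, vortexed 10 s; motile sperm scored by phase-contrast microscopy over 60 s in five fields. MEC = lowest concentration immobilizing 100% of sperm, still immotile after dilution with nutrient medium.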

The next data set relates to Sporothrix schenckii. In words: Antifungal activity against Sporothrix schenckii incubated for 48 hrs by broth micro-dilution method. The class given is functional. In a few lines:
as §1
A general note: In broth dilution the organism is exposed to a series of concentrations in liquid medium.

A short description of data set [3]: Effect on Lactobacillus jensenii ATCC 25258 62G assessed as effect on microbial proliferation at 200 ug/ml incubated for 24 hrs. In a few lines:
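L. jensenii ATCC 25258 (strain 62G) in 6% Rogosa SL broth with 0.132% acetic acid; serial compound dilutions or vehicle in triplicate, ~1000 CFU per well, 24 h at 37 °C, humidified 5% CO2; growth read as OD610, expressed relative to control = 100.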

Another data set deals with Candida parapsilosis. As to the kind of experiment: Antifungal activity against Candida parapsilosis ATCC 22019 incubated for 48 hrs by broth micro-dilution method. The class given is functional. Conditions: Lodderomyces parapsilosis, ATCC 22019, 48 h. In a few lines: as §1
In the next data set the test system is Cryptococcus neoformans. As to the kind of experiment: Antifungal activity against Cryptococcus neoformans incubated for 48 hrs by broth micro-dilution method. It counts as functional. In a few lines: as §1
The test system of data set [4] is Trichomonas vaginalis. As to the kind of experiment: Anti-trichomonas activity against MTZ-susceptible Trichomonas vaginalis incubated for 3 to 48 hrs by trypan blue exclusion assay. The class given is functional. In a few lines:
(§2)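 Trichomonas vaginalis trophozoites (5 × 10^4/L as printed) in TYM medium; DMSO stocks (100.0 mg/mL) serially diluted in TYM to 0.1 mg/mL, DMSO/TYM vehicle controls. Anaerobic incubation at 37 °C; viability checked 3–48 h by microscopy (200×) with trypan blue exclusion. MIC = lowest concentration killing all cells within 48 h.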

Data set [5] deals with Trichomonas vaginalis. In words: Anti-trichomonas activity against MTZ-resistant Trichomonas vaginalis incubated for 3 to 48 hrs by trypan blue exclusion assay. It counts as functional. In a few lines: as §2
Data set [6] addresses Human immunodeficiency virus type 1 reverse transcriptase (Human immunodeficiency virus 1) (UniProt Q72547). As to the kind of experiment: Inhibition of HIV1 reverse transcriptase at 100 ug/ml incubated for 1 hr by ELISA method. In a few lines:
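Non-radioactive colorimetric ELISA: template/primer with dNTPs plus HIV-1 RT in lysis buffer ± compound (100 µg/mL), 1 h at 37 °C; RT-free buffer as negative control, nevirapine as positive control. Product captured on streptavidin plate 1 h at 37 °C, detected with anti-DIG-POD and ABTS, OD 405 nm.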

In data set [7] the test system is Trichomonas vaginalis. In words: Resistance index, ratio of MIC for MTZ-resistant Trichomonas vaginalis to MIC for MTZ-susceptible Trichomonas vaginalis. It counts as functional.
The test system of another data set is Aspergillus fumigatus. As to the kind of experiment: Antifungal activity against Aspergillus fumigatus incubated for 48 hrs by broth micro-dilution method. It counts as functional. In a few lines: as §1
Another data set concerns Candida albicans. As to the kind of experiment: Antifungal activity against Candida albicans incubated for 48 hrs by broth micro-dilution method. The class given is functional. In a few lines: as §1
For data set [8], the system named is Oryctolagus cuniculus. In words: Apparent […] volume of distribution in New-Zealand rabbit at 33 mg/kg dosed through vaginal administration by LC-MS/MS method. It counts as ADME, organism-based. To be noted: in vivo. In a few lines:
(§3)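 Female New Zealand rabbits received a single vaginal dose of 33 mg/kg. Drug in plasma was quantified by LC-MS/MS on a C18 column with phenacetin as internal standard. For each plasma sample (50 µL), 200 µL of internal-standard solution (200 ng/mL phenacetin in acetonitrile) was added. Samples were mixed, centrifuged at 13,000 rpm for 20 min, and the supernatant injected. The method was validated to FDA bioanalytical criteria.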

Data set [9] in a line: AUC (0 to infinity) in New-Zealand rabbit at 33 mg/kg dosed through vaginal administration by LC-MS/MS method. It counts as ADME, organism-based, Oryctolagus cuniculus. On the set-up: dose 33 mg/kg, time infinity. To be noted: in vivo. In a few lines: as §3
Data set [10] in a line: Tmax in New-Zealand rabbit at 33 mg/kg dosed through vaginal administration by LC-MS/MS method. It counts as ADME, organism-based, Oryctolagus cuniculus. Conditions: in vivo. In a few lines:
as §3

The subject of data set [11] is Oryctolagus cuniculus. In words: Drug level in plasma of New-Zealand rabbit at 33 mg/kg dosed through vaginal administration by LC-MS/MS method. It counts as ADME, organism-based. To be noted: in vivo, other. In a few lines: as §3
A short description of data set [12]: Terminal half life in New-Zealand rabbit at 33 mg/kg dosed through vaginal administration by LC-MS/MS method. The class given is ADME, organism-based, Oryctolagus cuniculus. To be noted: in vivo, read-out: beta t1/2 (converted). In a few lines:
as §3

A short description of data set [13]: Stability in simulated vaginal fluid at pH 4.2 at 200 ng/ml by LC-MS/MS method. To be noted: buffer.
Data set [14] can be described thus: Cmax in New-Zealand rabbit at 33 mg/kg dosed through vaginal administration by LC-MS/MS method. It counts as ADME, organism-based, Oryctolagus cuniculus. To be noted: in vivo. On the set-up: dose 33 mg/kg. In a few lines: as §3

Molecules are shown by their SMILES. ≈ marks a conversion by molar mass, not a printed value.

What is called MIC is the least concentration at which growth counts as inhibited. Higher therefore signals weaker potency. For orientation: inhibition means the percentage by which the read-out fell short of the control. With `CCCCNC(=S)N1CCN(CCC(O)c2ccccc2)CC1` (stereo not given), the minimal inhibitory concentration (MIC) was greater than 81.2 µM in data set [1]; greater than 81.2 µM against Sporothrix schenckii; greater than 81.2 µM with Candida parapsilosis; greater than 81.2 µM against Cryptococcus neoformans; 46.4 µM (≈ 15.6 µg/mL) against Trichomonas vaginalis [4]; 187 µM (≈ 62.6 µg/mL) in the data set with Trichomonas vaginalis [5]. The MIC against Aspergillus fumigatus and against Candida albicans was greater than 81.2 µM throughout. The Activity entry (in the data set with HeLa; in data set [3]) was “Non-toxic” throughout. Moreover, in data set [2], the MEC came to 0.05%. In addition, the minimal effective concentration in [2] worked out at 1490 µM. The molecule further had an inhibition in data set [6] of 29.1%. Besides, the Ratio with Trichomonas vaginalis [7] turned out to be 4.
As usually defined, the Vd/F is the volume of distribution divided by bioavailability. The AUC(0-inf) is the area under the concentration-time curve extrapolated to infinity. Higher therefore signals high exposure. Broadly, the Tmax is the time from dosing to the highest level. One may read the Cmax as the maximum level reached in the sampled fluid or tissue. In the case of `CCCCCCCCCc1ccc(OCCOCCOCCOCCOCCOCCOCCOCCOCCO)cc1` [NONOXYNOL 9], the minimal inhibitory concentration (MIC) was greater than 81.2 µM in data set [1]; greater than 81.2 µM in the data set on Sporothrix schenckii; greater than 81.2 µM in the data set on Candida parapsilosis; greater than 81.2 µM against Cryptococcus neoformans; 81.2 µM (≈ 50.1 µg/mL) against Trichomonas vaginalis [4]; 122 µM (≈ 75.1 µg/mL) in the data set on Trichomonas vaginalis [5]. Moreover, the minimum inhibitory concentration (MIC) with Aspergillus fumigatus and with Candida albicans was greater than 81.2 µM in each case. The MEC in data set [2] stood at 0.05%. In data set [2], the minimal effective concentration was 810 µM. The Vd/F in the data set on Oryctolagus cuniculus [8] is 7931.32 L/kg. This molecule yielded an area under the curve AUC(0-inf) in data set [9] of 12.9 ng·h/mL. Moreover, in data set [10], the time of peak concentration (Tmax) came out at 1 h. In addition, in the data set on Oryctolagus cuniculus [11], the Drug uptake result was “Not Active”. Further, the half-life in [12] is 1.59 h. In data set [13], this molecule gave a Stability greater than 1 h. The maximum concentration (Cmax) in data set [14] is 3.66 ng/mL.
`CCCCNC(=S)N1CCN(CCC(=O)c2ccccc2)CC1`: the MIC in data set [1] was 9.34 µM (≈ 3.11 µg/mL); against Sporothrix schenckii, greater than 81.2 µM; in the data set on Candida parapsilosis, greater than 81.2 µM; in the data set with Cryptococcus neoformans, 9.34 µM (≈ 3.11 µg/mL); against Trichomonas vaginalis [4] it was 46.7 µM (≈ 15.6 µg/mL); in the data set on Trichomonas vaginalis [5], 188 µM (≈ 62.6 µg/mL). Besides, the MIC with Aspergillus fumigatus was greater than 81.2 µM; against Candida albicans, 74.8 µM (≈ 24.9 µg/mL). In addition, the Activity result (with HeLa; in [3]) was “Non-toxic” in each case. In data set [2], the MEC is reported as 0.01%. Moreover, the minimal effective concentration in [2] is 300 µM. Moreover, the area under the curve AUC(0-inf) in [9] is 14.7 ng·h/mL. This molecule also displayed an inhibition in data set [6] of 72.3%. Also, the Ratio in the data set on Trichomonas vaginalis [7] came to 4. Also, the Tmax in data set [10] came out at 0.75 h. In addition, the Drug uptake result in the data set on Oryctolagus cuniculus [11] is given as “Not Active”. Further, the half-life in [12] is 4.67 h. In data set [13], this molecule displayed a Stability greater than 1 h. This molecule also gave a Cmax in data set [14] of 4.43 ng/mL.
As to `CCCCNC(=S)N1CCN(CCC(Oc2ccc(C(F)(F)F)cc2)c2ccccc2)CC1` (stereo not given), the MIC in [1] was greater than 81.2 µM; against Sporothrix schenckii it was greater than 81.2 µM; in the data set on Candida parapsilosis, greater than 81.2 µM; with Cryptococcus neoformans, greater than 81.2 µM; in the data set on Trichomonas vaginalis [4] it was 130 µM (≈ 62.6 µg/mL); against Trichomonas vaginalis [5] it was 261 µM (≈ 125 µg/mL). For the same molecule, the MIC with Aspergillus fumigatus and with Candida albicans was greater than 81.2 µM throughout. Moreover, the Activity result (in the data set with HeLa; in data set [3]) was “Non-toxic” throughout. Besides, the MEC in [2] was greater than 1%. Besides, in data set [2], the minimal effective concentration was greater than 20900 µM. The inhibition in [6] worked out at 59.6%. Moreover, the Ratio with Trichomonas vaginalis [7] is recorded as 2.
